Legend:
Format in all cases: cell-based
[1] = target: T1, Bile acid receptor (Homo sapiens) (UniProt Q96RI1); test: Agonist activity at FXR in human HepG2 cells assessed as induction of CYP7A1 mrNA expression at 3 uM by quantitative PCR method
T1 sequence (whole entry): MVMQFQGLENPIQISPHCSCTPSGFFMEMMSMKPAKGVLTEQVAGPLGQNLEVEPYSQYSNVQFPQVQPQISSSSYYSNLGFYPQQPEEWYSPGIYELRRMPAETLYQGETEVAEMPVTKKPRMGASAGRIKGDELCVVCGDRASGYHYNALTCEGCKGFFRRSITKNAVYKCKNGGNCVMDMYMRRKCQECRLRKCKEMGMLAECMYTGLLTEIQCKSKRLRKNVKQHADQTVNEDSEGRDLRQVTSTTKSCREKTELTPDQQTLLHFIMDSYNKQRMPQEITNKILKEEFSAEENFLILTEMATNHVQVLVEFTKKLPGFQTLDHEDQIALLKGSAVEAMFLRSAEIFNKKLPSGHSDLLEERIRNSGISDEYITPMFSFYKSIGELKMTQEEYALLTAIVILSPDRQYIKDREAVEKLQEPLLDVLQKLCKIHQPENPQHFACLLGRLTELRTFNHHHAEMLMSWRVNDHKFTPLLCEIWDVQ
Method in brief: (§1)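 HepG2 cells were seeded at 2 × 10⁶ per well. After 24 h they were switched to MEM with 1% charcoal-stripped FCS, and 24 h later dosed with compound (0.1, 0.3, 1, 3, 10 μM; 0.1% DMSO final) for 24 h. Total RNA was reverse transcribed and analysed by qPCR, GAPDH-normalized, ΔΔCt method. Samples were run in duplicate in ≥4 independent experiments.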

[2] = target: T1, Bile acid receptor (Homo sapiens); test: Agonist activity at FXR in human HepG2 cells assessed as induction of SHP mrNA expression at 0.1 uM by quantitative PCR method; method in brief: as §1
[3] = target: T1, Bile acid receptor (Homo sapiens); test: Agonist activity at FXR in human HepG2 cells assessed as induction of IBABP mrNA expression at 10 uM by quantitative PCR method
[4] = target: T1, Bile acid receptor (Homo sapiens); test: Agonist activity at FXR in human HepG2 cells assessed as induction of BSEP mrNA expression at 1 uM by quantitative PCR method; method in brief: as §1
[5] = target: T1, Bile acid receptor (Homo sapiens); test: Agonist activity at FXR in human HepG2 cells assessed as induction of OSTalpha mrNA expression at 0.1 uM by quantitative PCR method; method in brief: as §1
[6] = target: T1, Bile acid receptor (Homo sapiens); test: Agonist activity at FXR in human HepG2 cells assessed as induction of BSEP mrNA expression at 0.1 uM by quantitative PCR method; method in brief: as §1
[7] = target: T1, Bile acid receptor (Homo sapiens); test: Agonist activity at FXR in human HepG2 cells assessed as induction of IBABP mrNA expression at 1 uM by quantitative PCR method
[8] = target: T1, Bile acid receptor (Homo sapiens); test: Agonist activity at FXR in human HepG2 cells assessed as induction of BSEP mrNA expression at 0.3 uM by quantitative PCR method; method in brief: as §1
[9] = target: T1, Bile acid receptor (Homo sapiens); test: Agonist activity at FXR in human HepG2 cells assessed as induction of IBABP mrNA expression at 0.1 uM by quantitative PCR method
[10] = target: T1, Bile acid receptor (Homo sapiens); test: Agonist activity at FXR in human HepG2 cells assessed as induction of BSEP mrNA expression at 10 uM by quantitative PCR method; method in brief: as §1
[11] = target: T1, Bile acid receptor (Homo sapiens); test: Agonist activity at FXR in human HepG2 cells assessed as induction of SHP mrNA expression at 10 uM by quantitative PCR method; method in brief: as §1
[12] = target: T1, Bile acid receptor (Homo sapiens); test: Agonist activity at FXR in human HepG2 cells assessed as induction of CYP7A1 mrNA expression at 1 uM by quantitative PCR method; method in brief: as §1

Activity [1]: 67%
Activity [2]: 239%
Activity [3]: 144%
Activity [5]: 151%
Activity [7]: 161%
Activity [9]: 188%
Activity [11]: 214%
Activity [12]: 55%
Structure (SMILES): COc1ccc(C(=O)Nc2cccc(C(=O)O)c2)c(NC(=O)c2ccc(C(C)(C)C)cc2)c1
Activity [4]: 319%
Activity [6]: 294%
Activity [8]: 300%
Activity [10]: 308%
